Measurements as given in ChEMBL document CHEMBL1649070, “Virtual screening identification of nonfolate compounds, including a CNS drug, as antiparasitic agents inhibiting pteridine reductase” (J Med Chem, 2011).
≈ marks a conversion by molar mass, not a printed value. Calls of active or inactive are those of the source. The calls are words filed in the database; no cut-off is given here.

Columns and labels:
[1] = Cytotoxicity against human MRC5 cells after 72 hrs by Alamar blue assay; format: cell-based; settings: read-out: ED50
[2] = test system: Leishmania mexicana; assay: Antileishmanial activity against Leishmania mexicana MHOM/BZ/84/BEL46 assessed as growth by Alamar blue assay; format: functional; settings: read-out: ED50 (the source's name)
Outline: (§1)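 Promastigotes cultured in SDM-79, pH 7.3, with 15% heat-inactivated FCS at 28 C under 5% CO2, then seeded at 1 × 10^6 parasites/mL. DMSO dilutions in medium tested from 100 μg/mL downward, DMSO <1% final. After 72 h at 28 C, Alamar Blue added for 4 h; fluorescence at ex 530 / em 590 nm. Untreated cultures set as 100%. ED50 by linear interpolation; three independent experiments, each in duplicate.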

[3] = test system: Leishmania major; assay: Antileishmanial activity against Leishmania major MHOM/SU/73/5-ASKH assessed as growth by Alamar blue assay; format: functional; settings: read-out: ED50 (the source's name); outline: as §1
[4] = test system: Leishmania major; assay: Antileishmanial activity against Leishmania major MHOM/SU/73/5-ASKH assessed as growth at 50 ug/ml by Alamar blue assay; format: functional
Outline: (§2)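 Promastigotes grown in SDM-79, pH 7.3, with 15% heat-inactivated FCS at 28 C in 5% CO2, then seeded at 1 × 10^6 parasites/mL. Each compound tested alone at 50 μg/mL in duplicate as a control for the combination experiments; DMSO below 1% final. After 72 h at 28 C, Alamar Blue added for 4 h; fluorescence read at ex 530 / em 590 nm. Growth expressed as percentage of untreated cultures.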

[5] = test system: Leishmania major; assay: Antileishmanial activity against Leishmania major MHOM/SU/73/5-ASKH assessed as growth at 50 ug/ml by Alamar blue assay in presence of pyrimethamine; 5-(4-chlorophenyl)-6-ethylpyrimidine-2,4-diamine DHFR inhibitor; values are per cent of control
[6] = test system: Leishmania mexicana; assay: Antileishmanial activity against Leishmania mexicana MHOM/BZ/84/BEL46 assessed as growth at 50 ug/ml by Alamar blue assay; format: functional; outline: as §2
[7] = target: Bifunctional dihydrofolate reductase-thymidylate synthase (Leishmania major) (UniProt P07382); assay: Inhibition of Leishmania major DHFR at 50 uM
Outline: (§3)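 NADPH oxidation followed at 340 nm. Compounds in DMSO, screened at a single concentration between 25 μM and 1 mM. Measurements run in triplicate.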

[8] = target: T1, Pteridine reductase 1 (Leishmania major) (UniProt Q01782); assay: Inhibition of Leishmania major PTR1 at 5 uM
T1 sequence (whole entry): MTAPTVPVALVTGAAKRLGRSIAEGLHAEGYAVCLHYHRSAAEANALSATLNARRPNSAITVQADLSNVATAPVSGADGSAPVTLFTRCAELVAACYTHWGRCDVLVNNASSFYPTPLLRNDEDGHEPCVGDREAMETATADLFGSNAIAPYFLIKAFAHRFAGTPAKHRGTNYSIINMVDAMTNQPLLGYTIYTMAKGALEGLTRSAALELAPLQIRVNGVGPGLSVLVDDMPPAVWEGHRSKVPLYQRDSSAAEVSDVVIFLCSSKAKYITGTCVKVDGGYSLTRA
Outline: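 Compounds dissolved in DMSO and screened at a single 5 μM concentration; DMSO kept below 1%. Measurements run in triplicate.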

[9] = test system: Leishmania mexicana; assay: Antileishmanial activity against Leishmania mexicana MHOM/BZ/84/BEL46 assessed as growth at 50 ug/ml by Alamar blue assay in presence of pyrimethamine; 5-(4-chlorophenyl)-6-ethylpyrimidine-2,4-diamine DHFR inhibitor; values are per cent of control
[10] = target: Bifunctional dihydrofolate reductase-thymidylate synthase (Leishmania major) (UniProt P07382); assay: Inhibition of Leishmania major DHFR at 25 uM; outline: as §3
[11] = target: T2, Dihydrofolate reductase (Homo sapiens) (UniProt P00374); assay: Inhibition of human DHFR at 25 uM; outline: as §3
T2 sequence (whole entry): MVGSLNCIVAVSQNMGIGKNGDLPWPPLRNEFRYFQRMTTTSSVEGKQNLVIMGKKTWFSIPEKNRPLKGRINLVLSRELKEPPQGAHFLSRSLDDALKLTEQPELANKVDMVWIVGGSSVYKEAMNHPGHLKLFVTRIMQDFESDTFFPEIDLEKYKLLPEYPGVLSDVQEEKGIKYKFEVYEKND

[12] = Lipophilicity, log D of the compound in octanol buffer at pH 7.4; format: physicochemical
[13] = target: T2, Dihydrofolate reductase (Homo sapiens); assay: Inhibition of human DHFR at 50 uM; outline: as §3
[14] = Cytotoxicity against human MRC5 cells at 100 ug/ml after 72 hrs by Alamar blue assay; format: cell-based; settings: at 100 µg/mL, read-out: INH
[15] = Solubility of the compound at pH 7.4; format: physicochemical; settings: buffer
[16] = target: Bifunctional dihydrofolate reductase-thymidylate synthase (Leishmania major) (UniProt P07382); assay: Inhibition of Leishmania major DHFR at 1 mM; outline: as §3

Sequence of Bifunctional dihydrofolate reductase-thymidylate synthase (Leishmania major) (P07382 whole entry, looked up): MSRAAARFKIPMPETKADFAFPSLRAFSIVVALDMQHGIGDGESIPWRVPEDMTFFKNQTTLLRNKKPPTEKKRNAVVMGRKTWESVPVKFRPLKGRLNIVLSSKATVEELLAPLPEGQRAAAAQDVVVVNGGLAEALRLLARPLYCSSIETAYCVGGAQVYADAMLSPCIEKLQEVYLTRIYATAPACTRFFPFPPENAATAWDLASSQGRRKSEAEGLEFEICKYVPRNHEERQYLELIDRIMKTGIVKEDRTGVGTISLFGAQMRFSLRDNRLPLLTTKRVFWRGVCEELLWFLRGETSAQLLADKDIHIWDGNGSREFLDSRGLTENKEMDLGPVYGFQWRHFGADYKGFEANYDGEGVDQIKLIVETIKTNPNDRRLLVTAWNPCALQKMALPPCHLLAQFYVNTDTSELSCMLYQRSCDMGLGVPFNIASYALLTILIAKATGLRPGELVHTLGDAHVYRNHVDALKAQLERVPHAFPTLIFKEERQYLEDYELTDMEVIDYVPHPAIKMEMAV

| inhibition [7] | inhibition [8] | inhibition [10] | inhibition [11] | logD [12] | inhibition [13] | solubility [15] [µM] | inhibition [16] | SMILES | CC50 at 72 h [1] [µg/mL] | EC50 [2] [µg/mL] | EC50 [3] [µg/mL] | growth, % of control at 50 µg/mL [4] [%] | growth, % of control at 50 µg/mL [5] [%] | growth, % of control at 50 µg/mL [6] [%] | growth, % of control at 50 µg/mL [9] [%] | cytotoxicity at 72 h, 100 ug/ml [14] [%] |
| --- | --- | --- | --- | --- | --- | --- | --- | --- | --- | --- | --- | --- | --- | --- | --- | --- |
| inactive | inactive | – | – | – | – | – | – | O=C(CCCl)Nc1nnc(CCCl)s1 | 4.18 (≈ 16.4 µM) | 10.1 (≈ 39.7 µM) | 22.1 (≈ 87 µM) | 7.1 | 4.1 | 4.7 | 3.5 | – |
| – | – | inactive | inactive | – | – | – | – | Nc1nc2ccc([N+](=O)[O-])cc2s1 | – | – | – | – | – | – | – | – |
| inactive | inactive | – | – | 1.44 | inactive | 1700 (≈ 328 µg/mL) | – | Nc1nnc(-c2cnccc2N)s1 | – | – | – | 106 | 38 | 112 | 15.6 | 10 |
| – | – | – | – | – | – | – | inactive | Nc1nc2ccc(OC(F)(F)F)cc2s1 [RILUZOLE] | 27.9 (≈ 119 µM) | 30.8 (≈ 132 µM) | – | 102 | 22.9 | 21.5 | 15.1 | – |
